Columns and labels:
Homo sapiens [1] = organism: Homo sapiens; experiment: Antioxidant activity against copper mediated low-density lipoproteins (LDL) oxidation; assay type: functional
How it was run: (§1)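 Test compounds at final 1 µg/mL. Oxidation read as TBARS, expressed as nmol MDA/mg LDL and % inhibition against LDL + CuSO4 alone. Electromobility was also compared on 0.7% agarose gel.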

Homo sapiens [2] = organism: Homo sapiens; experiment: Antioxidant activity was determined by measuring the produced thiobarbituric acid reactive substance; assay type: functional; how it was run: as §1
[3] = biological target: T1, Sterol O-acyltransferase 2 (Homo sapiens, UniProt O75908); experiment: Inhibitory activity against human Acyl-CoA:cholesterol acyltransferase-2
T1 sequence (O75908 whole entry): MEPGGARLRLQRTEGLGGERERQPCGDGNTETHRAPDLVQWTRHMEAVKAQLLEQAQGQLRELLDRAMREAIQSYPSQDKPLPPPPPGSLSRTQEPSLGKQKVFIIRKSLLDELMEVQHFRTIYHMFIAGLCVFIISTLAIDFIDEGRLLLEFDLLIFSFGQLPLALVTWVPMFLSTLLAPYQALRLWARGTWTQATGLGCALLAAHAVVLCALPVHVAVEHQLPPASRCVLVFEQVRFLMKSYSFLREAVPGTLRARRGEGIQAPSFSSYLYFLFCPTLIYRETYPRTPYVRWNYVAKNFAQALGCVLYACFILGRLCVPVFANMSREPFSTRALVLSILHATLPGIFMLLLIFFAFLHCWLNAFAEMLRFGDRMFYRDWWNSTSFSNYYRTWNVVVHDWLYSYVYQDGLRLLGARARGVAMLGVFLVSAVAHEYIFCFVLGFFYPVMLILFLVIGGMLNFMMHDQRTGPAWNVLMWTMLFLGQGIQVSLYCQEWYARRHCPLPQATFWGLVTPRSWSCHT

[4] = biological target: T2, Sterol O-acyltransferase 2 (Homo sapiens) (UniProt O75908); experiment: Inhibitory activity against human Acyl-CoA:cholesterol acyltransferase-2 at 30 ug/mL
T2 sequence (whole entry): T1 sequence (O75908 whole entry)

Oryctolagus cuniculus = organism: Oryctolagus cuniculus; experiment: Compound inhibited the rHDL-particle rearrangement under presence of LDL at 37 degree C; assay type: functional
How it was run: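 rHDL particles (98 Å, 2 mg/mL preparation) were incubated at 37 °C for 24 h with human LDL (4 mg/mL preparation) and compound. Products were run on native 8–25% polyacrylamide gradient gel and stained with Coomassie to compare particle size.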

SMILES	IC50 (Homo sapiens [1]) [µM]	Activity (Homo sapiens [2])	IC50 [3] [µM]	inhibition [4] [%]	Inhibition (Oryctolagus cuniculus) [µM]
O=C(CCc1ccc(O)c(O)c1)N[C@@H](CC(=O)OCc1ccccc1)C(=O)OCc1ccccc1	3	32.1 nmol of MDA/mg of LDL	81	> 70	
COC(=O)[C@H](Cc1ccccc1)NC(=O)/C=C/c1ccc(O)cc1	52	269 nmol of MDA/mg of LDL		> 70	307
COC(=O)[C@H](C)NC(=O)/C=C/c1ccc(O)c(O)c1		91.5 nmol of MDA/mg of LDL		0	
CC(C)(Sc1cc(C(C)(C)C)c(O)c(C(C)(C)C)c1)Sc1cc(C(C)(C)C)c(O)c(C(C)(C)C)c1 [PROBUCOL]		263.1 nmol of MDA/mg of LDL			

— ChEMBL document CHEMBL1137834, “Synthesis of cinnamic acid derivatives and their inhibitory effects on LDL-oxidation, acyl-CoA:cholesterol acyltransferase-1 and -2 activity, and decrease of HDL-particle size” (Bioorg Med Chem Lett, 2004)
